ChEMBL document CHEMBL4138085, “Design, synthesis and antimicrobial evaluation of novel benzimidazole-incorporated sulfonamide analogues” (Eur J Med Chem, 2017)
Values after ≈ are worked out from the molar mass of the structure shown.

Tests used:
Cyberlindnera jadinii = assay: Antifungal activity against Candida utilis after 24 hrs by NCCLS two fold broth microdilution method; type: functional; details: Williopsis jadinii
In short: (§1)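 Two-fold serial microdilution following NCCLS. A spore suspension in sterile distilled water was prepared from one-day-old cultures grown on Sabouraud agar and adjusted to a final 1–5 × 10^3 spores/mL. DMSO stocks were diluted in RPMI 1640 to eleven concentrations (0.5–512 µg/mL), inoculated and held at 35 °C for 24 h. Growth was read visually and spectrophotometrically, MIC was the lowest concentration with complete inhibition, and runs were in triplicate.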

Candida albicans = assay: Antifungal activity against Candida albicans ATCC 76615 after 24 hrs by NCCLS two fold broth microdilution method; type: functional; details: ATCC 76615, 24 h; in short: as §1
Pseudomonas aeruginosa = assay: Antibacterial activity against Pseudomonas aeruginosa ATCC 27853 after 24 hrs by NCCLS two fold broth microdilution method; type: functional; details: ATCC 27853, 24 h
In short: (§2)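 Two-fold serial broth microdilution in 96-well plates following NCCLS. Plates were inoculated and incubated at 37 °C for 24 h, with growth read visually and spectrophotometrically. MIC was taken as the lowest concentration giving complete growth inhibition. Run in triplicate, with a DMSO-plus-inoculum solvent control.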

Staphylococcus aureus [1] = assay: Antibacterial activity against Staphylococcus aureus ATCC 25923 after 24 hrs by NCCLS two fold broth microdilution method; type: functional; details: ATCC 25923, 24 h
In short: as §2, with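 “NCCLS. Compounds were dissolved in DMSO as stocks, then diluted in Mueller–Hinton broth to final concentrations of 0.5–512 µg/mL.” for “NCCLS.”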

Escherichia coli = assay: Antibacterial activity against Escherichia coli ATCC 8099 after 24 hrs by NCCLS two fold broth microdilution method; type: functional; details: ATCC 8099, 24 h; in short: as §2
Aspergillus flavus = assay: Antifungal activity against Aspergillus flavus after 24 hrs by NCCLS two fold broth microdilution method; type: functional; in short: as §1
Micrococcus luteus = assay: Antibacterial activity against Micrococcus luteus ATCC 4698 after 24 hrs by NCCLS two fold broth microdilution method; type: functional; details: NCTC 2665, 24 h
In short: as §2, with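 “NCCLS. Compounds were dissolved in DMSO as stocks, then diluted in Mueller–Hinton broth to final concentrations of 0.5–512 µg/mL.” for “NCCLS.”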

Salmonella typhi = assay: Antibacterial activity against Bacillus typhi after 24 hrs by NCCLS two fold broth microdilution method; type: functional, Salmonella enterica subsp. enterica serovar Typhi; details: Salmonella enterica
In short: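 Two-fold serial broth microdilution per NCCLS. DMSO stocks diluted in Mueller–Hinton broth to 512, 256, 128, 64, 32, 16, 8, 4, 2, 1, 0.5 µg/mL. Chloromycin and norfloxacin as reference drugs; DMSO with inoculum, no drug, as solvent control. Incubation 37 °C for 24 h. Growth read visually and spectrophotometrically. MIC is the lowest concentration completely inhibiting growth; triplicate.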

Bacillus = assay: Antibacterial activity against Bacillus proteus ATCC 13315 after 24 hrs by NCCLS two fold broth microdilution method; type: functional; details: ATCC 13315, 24 h
In short: as §2, with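 “NCCLS. Compounds were dissolved in DMSO as stocks, then diluted in Mueller–Hinton broth to final concentrations of 0.5–512 µg/mL.” for “NCCLS.”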

Saccharomyces cerevisiae = assay: Antifungal activity against Saccharomyces cerevisiae after 24 hrs by NCCLS two fold broth microdilution method; type: functional; in short: as §1
Bacillus subtilis = assay: Antibacterial activity against Bacillus subtilis ATCC 21216 after 24 hrs by NCCLS two fold broth microdilution method; type: functional; details: ATCC 21216, 24 h
In short: as §2, with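 “NCCLS. Compounds were dissolved in DMSO as stocks, then diluted in Mueller–Hinton broth to final concentrations of 0.5–512 µg/mL.” for “NCCLS.”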

Staphylococcus aureus [2] = assay: Antibacterial activity against methicillin-resistant Staphylococcus aureus N315 after 24 hrs by NCCLS two fold broth microdilution method; type: functional; details: N315, 24 h
In short: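 Two-fold serial broth microdilution per NCCLS. Chloromycin and norfloxacin as reference drugs; DMSO with inoculum, no drug, as solvent control. Incubation 37 °C for 24 h. Growth read visually and spectrophotometrically. MIC is the lowest concentration completely inhibiting growth; triplicate.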

Pichia norvegensis = assay: Antifungal activity against Candida mycoderma after 24 hrs by NCCLS two fold broth microdilution method; type: functional

SMILES	MIC (Cyberlindnera jadinii) [µg/mL]	MIC (Candida albicans) [µg/mL]	MIC (Pseudomonas aeruginosa) [µg/mL]	MIC (Staphylococcus aureus [1]) [µg/mL]	MIC (Escherichia coli) [µg/mL]	MIC (Aspergillus flavus) [µg/mL]	MIC (Micrococcus luteus) [µg/mL]	MIC (Salmonella typhi) [µg/mL]	MIC (Bacillus) [µg/mL]	MIC (Saccharomyces cerevisiae) [µg/mL]	MIC (Bacillus subtilis) [µg/mL]	MIC (Staphylococcus aureus [2]) [µg/mL]	MIC (Pichia norvegensis) [µg/mL]
CC(=O)Nc1ccc(S(=O)(=O)Cc2nc3ccccc3n2Cc2ccc(Cl)cc2)cc1	512 (≈ 1130 µM)	128 (≈ 282 µM)	512 (≈ 1130 µM)	512 (≈ 1130 µM)	128 (≈ 282 µM)	512 (≈ 1130 µM)	128 (≈ 282 µM)	64 (≈ 141 µM)	256 (≈ 564 µM)	64 (≈ 141 µM)	256 (≈ 564 µM)	512 (≈ 1130 µM)	32 (≈ 70.5 µM)
Nc1ccc(S(=O)(=O)Cc2nc3ccccc3n2Cc2cccc(F)c2)cc1	512 (≈ 1290 µM)	128 (≈ 324 µM)	512 (≈ 1290 µM)	512 (≈ 1290 µM)	128 (≈ 324 µM)	256 (≈ 647 µM)	512 (≈ 1290 µM)	512 (≈ 1290 µM)	256 (≈ 647 µM)	8 (≈ 20.2 µM)	512 (≈ 1290 µM)	128 (≈ 324 µM)	512 (≈ 1290 µM)
CC(=O)Nc1ccc(S(=O)(=O)Cc2nc3ccccc3n2Cc2ccc(Cl)c(Cl)c2)cc1	512 (≈ 1050 µM)	64 (≈ 131 µM)	512 (≈ 1050 µM)	64 (≈ 131 µM)	256 (≈ 524 µM)	16 (≈ 32.8 µM)	256 (≈ 524 µM)	512 (≈ 1050 µM)	128 (≈ 262 µM)	32 (≈ 65.5 µM)	128 (≈ 262 µM)	512 (≈ 1050 µM)	512 (≈ 1050 µM)
CCCCCCn1c(CS(=O)(=O)c2ccc(NC(C)=O)cc2)nc2ccccc21	512 (≈ 1240 µM)	512 (≈ 1240 µM)	512 (≈ 1240 µM)	512 (≈ 1240 µM)	512 (≈ 1240 µM)	512 (≈ 1240 µM)	256 (≈ 619 µM)	512 (≈ 1240 µM)	256 (≈ 619 µM)	512 (≈ 1240 µM)	128 (≈ 310 µM)	512 (≈ 1240 µM)	512 (≈ 1240 µM)
CC(=O)Nc1ccc(S(=O)(=O)Cc2nc3ccccc3n2CCCCCn2c3ccccc3c3ccccc32)cc1	512 (≈ 907 µM)	512 (≈ 907 µM)	16 (≈ 28.3 µM)	256 (≈ 453 µM)	512 (≈ 907 µM)	128 (≈ 227 µM)	128 (≈ 227 µM)	64 (≈ 113 µM)	512 (≈ 907 µM)	32 (≈ 56.7 µM)	512 (≈ 907 µM)	512 (≈ 907 µM)	32 (≈ 56.7 µM)
CC(=O)Nc1ccc(S(=O)(=O)Cc2nc3ccccc3[nH]2)cc1	16 (≈ 48.6 µM)	32 (≈ 97.2 µM)	32 (≈ 97.2 µM)	32 (≈ 97.2 µM)	64 (≈ 194 µM)	128 (≈ 389 µM)	128 (≈ 389 µM)	128 (≈ 389 µM)	64 (≈ 194 µM)	32 (≈ 97.2 µM)	32 (≈ 97.2 µM)	128 (≈ 389 µM)	64 (≈ 194 µM)
CCCCCCCn1c(CS(=O)(=O)c2ccc(N)cc2)nc2ccccc21	512 (≈ 1330 µM)	512 (≈ 1330 µM)	512 (≈ 1330 µM)	512 (≈ 1330 µM)	512 (≈ 1330 µM)	512 (≈ 1330 µM)	128 (≈ 332 µM)	512 (≈ 1330 µM)	512 (≈ 1330 µM)	64 (≈ 166 µM)	512 (≈ 1330 µM)	512 (≈ 1330 µM)	512 (≈ 1330 µM)
CCCCCn1c(CS(=O)(=O)c2ccc(NC(C)=O)cc2)nc2ccccc21	32 (≈ 80.1 µM)	256 (≈ 641 µM)	4 (≈ 10 µM)	32 (≈ 80.1 µM)	256 (≈ 641 µM)	32 (≈ 80.1 µM)	32 (≈ 80.1 µM)	32 (≈ 80.1 µM)	256 (≈ 641 µM)	64 (≈ 160 µM)	64 (≈ 160 µM)	128 (≈ 320 µM)	16 (≈ 40 µM)
CCCCCCCCn1c(CS(=O)(=O)c2ccc(N)cc2)nc2ccccc21	512 (≈ 1280 µM)	64 (≈ 160 µM)	512 (≈ 1280 µM)	512 (≈ 1280 µM)	512 (≈ 1280 µM)	512 (≈ 1280 µM)	512 (≈ 1280 µM)	512 (≈ 1280 µM)	512 (≈ 1280 µM)	512 (≈ 1280 µM)	512 (≈ 1280 µM)	512 (≈ 1280 µM)	256 (≈ 641 µM)
